# Compound activity from PubChem.
# Sampled rows, rich in hits. Any-hit rate of the full collection: about 2.9%.
# MC4R ag barr – agonists of human melanocortin 4 receptor (MC4R) beta-arrestin | P32245 | hit rate 0.98% among 360,000 | activation, % at 8.9 µM | U2OS MC4R beta-arrestin complementation, luminescence; percent of melanotan II response, DMSO zero;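 active = activation above a per-plate cutoff, the mean activation of sample wells on that plate plus 3 SD, cut at about 8% in these data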
# Target sequence (P32245 whole entry, looked up): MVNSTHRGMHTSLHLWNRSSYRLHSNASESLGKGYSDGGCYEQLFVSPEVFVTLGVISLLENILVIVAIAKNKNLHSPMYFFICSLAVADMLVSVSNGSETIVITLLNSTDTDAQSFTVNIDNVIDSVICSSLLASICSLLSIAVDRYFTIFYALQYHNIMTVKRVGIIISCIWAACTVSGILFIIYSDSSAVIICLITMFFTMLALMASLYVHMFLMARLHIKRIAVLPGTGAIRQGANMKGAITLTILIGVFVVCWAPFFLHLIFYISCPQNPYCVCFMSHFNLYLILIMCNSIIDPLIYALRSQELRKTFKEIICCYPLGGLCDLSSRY
# TAG inh – reduces triacylglycerol accumulation in H9c2 cells; Nile Red lipid (TAG) fluorescence; cells loaded with 200 µM oleic acid; inhibition, % at 12.5 µM; hit rate 0.66% among 230,000;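 active = pattern-corrected inhibition of lipid staining of at least 50% with the nuclear-stain viability signal not falling by more than 50%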
# MC4R antagonist – human MC4R antagonism in cAMP assay; AID 540295; P32245; hit rate 0.48% among 360,000; inhibition, % at 6.5 µM; MC4R-expressing cells, MTII-stimulated cAMP, LANCE TR-FRET;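 active = inhibition above its plate's cutoff, the mean of tested wells on that plate plus 3 SD, cut at about 29% in these data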
#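 System: U2OS cells stably expressing human melanocortin 4 receptor (MC4R). Reagent: Melanotan II challenge after compound preincubation. Doses: 6.5 µM. Times: 30-min compound, 1-h challenge, 1-h detection, room temperature. Measured by: TR-FRET with Eu-cAMP and labeled anti-cAMP, 671 nm. Replicates: singlicate.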
# Efflux pump mplx – blocks antifungal efflux pumps in multiplex yeast assay. S. cerevisiae Candida pump triplex, Nile Red efflux. inhibition, % at 10 µM. hit rate 0.44% among 330,000. AID 485275;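 active = plate passing quality check with inhibition over a set limit, or well fluorescence over plate mean plus 4 SD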;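 note: Nile Red retained in pooled yeast measured as flow cytometry median fluorescence; higher means more Nile Red kept so more efflux inhibition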
# Calb FLC – affects C. albicans growth with fluconazole | growth inhibition, % (concentration not given with the values) | AID 1979 | hit rate 0.57% among 300,000 | C. albicans CaCi-2 + fluconazole, Alamar Blue growth, 48 h;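 active = growth inhibition above about 58% in most replicates, limit read from the data, passing the limit was not always enough; inconclusive = exactly half the replicates above a set limit; inactive = most replicates below a set limit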;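 note: all wells also contain fluconazole at 8 µg/ml as a sub-toxic cotreatment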
# GalR3 antag – human GalR3 antagonism | O60755 | HEK293 GalR3-CNG cAMP membrane potential fluorescence; galR3 body fused to GalR1 C-terminus | hit rate 0.44% among 360,000 | AID 651719 | inhibition, % at 3 µM;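 active = inhibition above the screen-wide average plus 3 SD, cut at about 13% in these data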;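 note: forskolin and galanin both at EC90 stimulate the cells; cAMP rise reported by CNG channel membrane potential dye signal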
# Target sequence (O60755 1-299 limits assumed): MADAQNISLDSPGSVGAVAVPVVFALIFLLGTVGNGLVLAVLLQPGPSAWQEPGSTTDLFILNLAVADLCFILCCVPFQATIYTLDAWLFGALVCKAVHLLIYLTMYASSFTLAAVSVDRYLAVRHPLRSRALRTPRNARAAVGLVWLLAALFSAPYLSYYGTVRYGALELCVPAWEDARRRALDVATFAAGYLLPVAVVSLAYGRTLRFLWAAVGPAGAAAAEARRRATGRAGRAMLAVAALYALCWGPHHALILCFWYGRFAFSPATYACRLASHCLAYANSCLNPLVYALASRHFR
# A number is an active result; - = inactive; ? = inconclusive; . = not tested or not shown.
SMILES,MC4R ag barr,TAG inh,MC4R antagonist,Efflux pump mplx,Calb FLC,GalR3 antag
O=C1/C(=C/c2ccc(O)c(O)c2)SC(=S)N1Nc1ccccc1,-,-,-,.,114,.
Cc1ccccc1NS(=O)(=O)c1cc(OCC(N)=O)c(C)cc1Cl,-,-,-,-,118,-
Cc1ccc(SC/C(O)=C(\C#N)c2nc3ccccc3s2)cc1,-,-,-,-,88.1,-
O=c1c2ccccc2nc2n1CCc1ccc(Br)cc1-2,.,.,.,.,.,-
Cc1cc(C)c2cc(CN(Cc3ccco3)C(=O)NCc3ccccc3)c(=O)[nH]c2c1,-,-,-,-,-,14.4
COC(=O)[C@]1(C)N[C@H](CN(C)C(=O)C2CCCCC2)[C@@H]2C(=O)N(C)C(=O)[C@@H]21,-,-,-,-,.,-
Cc1cccc(CN2C(=O)N/C(=C/c3ccc(C)s3)C2=O)c1,9.2,-,-,-,-,-
CC(c1ccccc1)N1CCn2c(nc3cc(NS(C)(=O)=O)ccc32)C1 (configuration not stated),-,-,-,-,109,-
CCn1c(=S)[nH]c2scc(-c3cccs3)c2c1=O,-,-,-,.,79.8,-
N#CCC(=O)N/N=C/c1cn(Cc2ccccc2C#N)c2ccccc12,-,-,-,-,-,-
CCc1ccc(C(=O)NNc2ccc(F)cc2F)cc1,-,-,-,-,93.4,-
CCc1nc2ccc(C(=O)N3CCCC(C(N)=O)C3)cn2c1N(CCC(C)C)CCN(C)C (configuration not stated),-,-,-,.,.,-
COc1ccc(CNC(=O)C2CCN(S(=O)(=O)c3ccc(N4CCCC4=O)cc3)CC2)cc1,-,-,-,.,.,-
COc1ccc(-c2csc(NC(=S)NC(=O)c3ccco3)n2)cc1,-,.,-,-,-,-
COc1ccc2[nH]cc(C(=O)CN3CCCC(C)C3)c2c1 (configuration not stated),-,.,-,-,-,-
CC12CC3(C)CC(C)(C1)CC(C(=O)NC(=S)N1CCOCC1)(C2)C3,8.7,.,-,-,-,-
C[C@H]1CN([C@@H](C)CO)C(=O)CCCn2nncc2CO[C@@H]1CN(C)Cc1ccc2cccnc2c1,.,.,.,.,.,-
CC(C)COC(=O)NC1c2ccccc2Oc2ccccc21,10,-,-,-,-,-
COc1cc(NC(=O)c2cccc(C)c2)ccc1NC(=O)c1cc2ccccc2o1,11,.,-,-,-,-
O=C1c2[nH]nc(-c3ccccc3O)c2C(c2ccc(F)cc2)N1Cc1ccco1 (configuration not stated),13.1,-,-,-,-,-
COc1ccc(NC(=O)Nc2ccc3c(c2)N(C)C(=O)CS3)cc1OC,-,-,-,-,-,-
COc1ccccc1OCC(=O)NN=C(Cc1ccccc1)Cc1ccccc1,-,.,-,-,-,-
O=C(Nc1ccc2oc(-c3cccnc3)nc2c1)c1ccc([N+](=O)[O-])o1,-,75,-,.,-,-
C/C(=N\NC(=O)C1CCCC1)c1ccc(Cl)c(Cl)c1,-,.,-,-,112.3,-
CCCCN1CC[C@H]2C=CC[C@@H](C(=O)Nc3ccc(Cl)c(C(F)(F)F)c3)[C@H]2C1=O,-,.,-,.,109.4,-
SMILES,MC4R ag barr,TAG inh,MC4R antagonist,Efflux pump mplx,Calb FLC,GalR3 antag
O=C(Nc1ccc(N2CCN(c3ncccc3C(F)(F)F)CC2)nc1)c1cccs1,9.6,-,-,-,-,-
O=C(COc1ccccc1)N(Cc1ccccc1)c1nc(-c2ccccc2)cs1,21,.,-,-,-,-
COC(=O)CCCn1cc(CN2CC(N3CCN(C4CCN(C)CC4)CC3)CS2(=O)=O)nn1 (configuration not stated),.,.,.,.,.,-
CC1CC(C)CN(C(=O)c2ccc3c(c2NCCO)C(=O)c2ccccc2C3=O)C1 (configuration not stated),-,127.0,-,-,-,-
CN(C)S(=O)(=O)c1cccc(-n2sc3ccccc3c2=O)c1,-,-,-,136,.,-
CCC(=O)N1N=C(c2cccs2)CC1c1ccc(C)cc1 (configuration not stated),-,.,-,-,-,-
COc1cccc2sc(Nc3nc(-c4ccccn4)cs3)nc12,-,-,-,-,-,.
COc1ccccc1Cc1c(-c2ccc(F)cc2)nc2cc(C)c(Br)c(C)n12,.,.,.,.,.,-
CSCCC(NS(=O)(=O)c1ccc2c(c1)OCCO2)C(=O)N(C)Cc1ccccc1F (configuration not stated),-,-,-,-,.,-
COc1ccc(NC(=O)c2ccc3ccccc3c2)cc1,8.8,.,-,-,-,-
O=C1C(=O)N(CNc2ccccn2)c2ccccc21,-,59.0,-,-,-,-
CCOc1cc(S(=O)(=O)Nc2ccc(CC)cc2)ccc1Cl,9.4,.,-,-,-,-
FC(F)(F)c1nc2ccccc2nc1N/N=C/c1c(Cl)cccc1Cl,8.3,-,-,-,-,-
C[C@@H]1CN([C@@H](C)CO)S(=O)(=O)c2ccc(Br)cc2O[C@@H]1CN(C)Cc1ccc2c(c1)OCO2,.,.,.,.,.,-
O=C(/C=C\c1ccc(-c2cccc([N+](=O)[O-])c2)o1)N1CCOCC1,-,-,-,-,97,-
COc1ccc(NC(=S)NCc2ccc3c(c2)OCO3)cc1,-,-,-,-,-,-
CC(C)(C)C1CCC(=NNC(=O)c2cc3c(s2)CCCC3)CC1 (configuration not stated),-,.,-,-,-,-
CN1C(=O)C(O)(CC(=O)c2ccccn2)c2cc(Br)ccc21 (configuration not stated),-,53,-,-,-,-
O=C(CC1CC1)Nc1ccc2c(c1)[C@@H]1C[C@H](CC(=O)NC3CCCC3)O[C@@H](CO)[C@@H]1O2,-,-,-,.,.,-
CN1CCN(c2cc(-c3cc(O)c4ncccc4c3)ccn2)CC1,-,76.6,-,-,.,-
CN1C(=O)/C(=C/c2cn(CC(=O)N3CCCCC3)c3ccccc23)NC1=S,-,.,-,-,112,-
COc1ccc(N(C(=O)CCl)C(C(=O)NCCc2ccccc2)c2cccs2)cc1 (configuration not stated),12,.,-,-,-,-
COc1cc(/C=C2\SC(=S)N(Nc3ccccc3)C2=O)ccc1O,-,.,-,-,-,-
COc1ccc2nc3ccccc3nc2c1NC(=O)c1ccc(Cl)cc1,9.1,.,-,-,-,-
COc1ccc(-c2noc([C@@H]3O[C@H](CO)[C@H](O)[C@H](O)[C@H]3O)n2)cc1OC,-,-,-,.,.,-
SMILES,MC4R ag barr,TAG inh,MC4R antagonist,Efflux pump mplx,Calb FLC,GalR3 antag
O=C(c1cc(-c2ccco2)nn1-c1cccc(Cl)c1)N1CCCCC1,-,-,31.4,-,-,-
Cc1cc(Nc2ccccc2)nc(NCc2ccccc2)n1,-,-,-,-,97.1,-
COC(=O)C1=C(C)N(Cc2cccc(C(F)(F)F)c2)C(=NCc2ccc(C(F)(F)F)cc2)NC1c1cccc(F)c1 (configuration not stated),.,.,.,.,.,-
O=[N+]([O-])c1ccc2c(c1)[nH]c(=S)n2-c1ccccc1,-,-,-,-,84.6,-
CC1=C(C(=O)N2CCOCC2)CC(CC(=O)NCCN2CCOCC2)C(=O)N1Cc1ccccc1 (configuration not stated),-,-,-,.,.,-
O=C(Nc1ccc(Br)cn1)c1cccc2ccccc12,-,-,-,-,-,-
CC(C)c1[nH]nc2c1C(c1ccc(Br)cc1)NC2=O (configuration not stated),.,.,.,.,.,-
Cc1cn([C@H]2C[C@H](O)[C@@H](/C=C/C(=O)NCCC(c3ccccc3)c3ccccc3)O2)c(=O)[nH]c1=O,.,.,.,.,.,-
